In this test the test system is MCF-7 breast cancer cells. Format: cell-based. The settings on record: broad compound screen at 10 μM, compared with (+)-21. The procedure, abridged: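 Single-concentration screen: each test compound at 10 μM, run in parallel against MCF-7 breast cancer cells and non-tumorigenic MCF-10A breast cells. The assay is proliferation-based, and the read-out is relative cell number after treatment, expressed as a percentage. Selectivity is judged by comparing the MCF-7 response with the MCF-10A response.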

As to `c1ccsc1` [compound 28, thiophene], the “inhibition of cell proliferation / cell growth (in words)” value is listed as “did not inhibit cell growth”.
Regarding `c1ccc2sccc2c1` [compound 29, benzothiophene], the “inhibition of cell proliferation / cell growth (in words)” value is “did not inhibit cell growth”.

(Values after paper PMC3991427 (Angewandte Chemie (International ed. in English), 2014).)
